Experimental data as given in ChEMBL document CHEMBL4689842, “EUbOPEN Chemogenomics Library wave 1” (2021).
“And” between values parts separate entries of the source, which are not always exact repeats. Equal values may be shown once.

System: U2OS
Experiment: Multiplex assay against U2OS
Assay type: toxicity, cell-based
Conditions: human
Procedure, shortened: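 Values for tubulin, mitochondrial-mass and membrane-permeability phenotypes are per cents of cells with healthy nuclei. These cells were identified by CellPathfinder machine-learning gating of live cells that had been stained at seeding with Hoechst33342, BioTracker Green Microtubule Cytoskeleton Dye, MitoTracker Red and Annexin V Alexa Fluor 680 and imaged on a CQ1 microscope at 37°C and 5% CO2 after compound addition. The gating first set Hoechst high-intensity objects apart from normal cells, then split normal cells into healthy, pyknosed or fragmented nuclei, and pyknosed cells into mitotic or apoptotic.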

[1] = 12 h, 1 µM, compound concentration 1 uM, replicate 1
[2] = 12 h, 1 µM, compound concentration 1 uM, replicate 2
[3] = 12 h, 10 µM, compound concentration 10 uM, replicate 1
[4] = 12 h, 10 µM, compound concentration 10 uM, replicate 2
[5] = 24 h, 1 µM, compound concentration 1 uM, replicate 1
[6] = 24 h, 1 µM, compound concentration 1 uM, replicate 2
[7] = 24 h, 10 µM, compound concentration 10 uM, replicate 1
[8] = 24 h, 10 µM, compound concentration 10 uM, replicate 2
[9] = 48 h, 10 µM, compound concentration 10 uM, replicate 1
[10] = 48 h, 10 µM, compound concentration 10 uM, replicate 2

C[C@@]1(C(=O)Nc2ccc(F)nc2)CCCN1c1nc(Nc2cc(C3CC3)n[nH]2)c2cccn2n1 [BMS-754807]
Population Apoptotic (%) [1]: 25% | Population Fragmented Nuclei (%) [1]: 8% | Population Healthy Nuclei (%) [1]: 75% | Population Hoechst High Intensity Objects (%) [1]: 4% | Population Membrane Permeable-Phenotype (%) [1]: 61% | Population Mitochondria Different-Phenotype (%) [1]: 10% | Population Mitotic Cells (%) [1]: 74% | Population Normal (%) [1]: 95% | Population Pyknosed Nuclei (%) [1]: 15% | Population Tubulin-Different-Phenotype (%) [1]: 78% | Total Cell Count [1]: 181 | Population Apoptotic (%) [2]: 16% | Population Fragmented Nuclei (%) [2]: 36% | Population Healthy Nuclei (%) [2]: 56% | Population Hoechst High Intensity Objects (%) [2]: 27% | Population Membrane Permeable-Phenotype (%) [2]: 45% | Population Mitochondria Different-Phenotype (%) [2]: 25% | Population Mitotic Cells (%) [2]: 83% | Population Normal (%) [2]: 72% | Population Pyknosed Nuclei (%) [2]: 7% | Population Tubulin-Different-Phenotype (%) [2]: 62% | Total Cell Count [2]: 117 | Population Apoptotic (%) [3]: 41% and 56% | Population Fragmented Nuclei (%) [3]: 10% and 4% | Population Healthy Nuclei (%) [3]: 65% and 86% | Population Hoechst High Intensity Objects (%) [3]: 6% and 2% | Population Membrane Permeable-Phenotype (%) [3]: 6% and 9% | Population Mitochondria Different-Phenotype (%) [3]: 71% and 27% | Population Mitotic Cells (%) [3]: 58% and 43% | Population Normal (%) [3]: 93% and 97% | Population Pyknosed Nuclei (%) [3]: 24% and 8% | Total Cell Count [3]: 191 and 183 | Population Apoptotic (%) [4]: 33% | Population Fragmented Nuclei (%) [4]: 15% and 11% | Population Healthy Nuclei (%) [4]: 58% and 80% | Population Hoechst High Intensity Objects (%) [4]: 13% and 9% | Population Membrane Permeable-Phenotype (%) [4]: 22% and 16% | Population Mitochondria Different-Phenotype (%) [4]: 70% and 40% | Population Mitotic Cells (%) [4]: 66% | Population Normal (%) [4]: 86% and 90% | Total Cell Count [4]: 53 and 85 | Population Apoptotic (%) [5]: 38% | Population Fragmented Nuclei (%) [5]: 15% | Population Healthy Nuclei (%) [5]: 60% | Population Hoechst High Intensity Objects (%) [5]: 4% | Population Membrane Permeable-Phenotype (%) [5]: 63% | Population Mitochondria Different-Phenotype (%) [5]: 32% | Population Mitotic Cells (%) [5]: 61% | Population Normal (%) [5]: 95% | Population Pyknosed Nuclei (%) [5]: 24% | Population Tubulin-Different-Phenotype (%) [5]: 78% | Total Cell Count [5]: 181 | Population Apoptotic (%) [6]: 40% | Population Fragmented Nuclei (%) [6]: 41% | Population Healthy Nuclei (%) [6]: 47% | Population Hoechst High Intensity Objects (%) [6]: 20% | Population Membrane Permeable-Phenotype (%) [6]: 41% | Population Mitochondria Different-Phenotype (%) [6]: 30% | Population Mitotic Cells (%) [6]: 60% | Population Normal (%) [6]: 79% | Population Pyknosed Nuclei (%) [6]: 10% | Population Tubulin-Different-Phenotype (%) [6]: 51% | Total Cell Count [6]: 114 | Population Apoptotic (%) [7]: 28% and 49% | Population Fragmented Nuclei (%) [7]: 11% and 15% | Population Healthy Nuclei (%) [7]: 76% and 54% | Population Hoechst High Intensity Objects (%) [7]: 5% and 8% | Population Membrane Permeable-Phenotype (%) [7]: 11% and 8% | Population Mitochondria Different-Phenotype (%) [7]: 51% and 74% | Population Mitotic Cells (%) [7]: 71% and 50% | Population Normal (%) [7]: 94% and 91% | Population Pyknosed Nuclei (%) [7]: 11% and 30% | Total Cell Count [7]: 187 and 184 | Population Fragmented Nuclei (%) [8]: 17% and 12% | Population Healthy Nuclei (%) [8]: 47% and 74% | Population Hoechst High Intensity Objects (%) [8]: 9% and 11% | Population Membrane Permeable-Phenotype (%) [8]: 22% | Population Mitochondria Different-Phenotype (%) [8]: 59% and 45% | Population Mitotic Cells (%) [8]: 62% and 90% | Population Normal (%) [8]: 90% and 88% | Population Pyknosed Nuclei (%) [8]: 34% and 12% | Population Tubulin-Different-Phenotype (%) [8]: 77% and 28% | Total Cell Count [8]: 51 and 89 | Population Apoptotic (%) [9]: 72% | Population Fragmented Nuclei (%) [9]: 26% | Population Healthy Nuclei (%) [9]: 21% | Population Hoechst High Intensity Objects (%) [9]: 11% | Population Membrane Permeable-Phenotype (%) [9]: 13% | Population Mitochondria Different-Phenotype (%) [9]: 75% | Population Mitotic Cells (%) [9]: 27% | Population Normal (%) [9]: 88% | Population Pyknosed Nuclei (%) [9]: 52% | Population Tubulin-Different-Phenotype (%) [9]: 88% | Total Cell Count [9]: 193 | Population Apoptotic (%) [10]: 66% | Population Fragmented Nuclei (%) [10]: 25% | Population Healthy Nuclei (%) [10]: 30% | Population Hoechst High Intensity Objects (%) [10]: 20% | Population Membrane Permeable-Phenotype (%) [10]: 91% | Population Mitochondria Different-Phenotype (%) [10]: 83% | Population Mitotic Cells (%) [10]: 33% | Population Normal (%) [10]: 80% | Population Pyknosed Nuclei (%) [10]: 45% | Population Tubulin-Different-Phenotype (%) [10]: 91% | Total Cell Count [10]: 50

CNCc1ccc(-c2cc(-c3nc(-c4ccc(S(=O)(=O)C(C)C)cc4)cnc3N)on2)cc1 [BERZOSERTIB]
Population Apoptotic (%) [1]: 16% and 46% | Population Healthy Nuclei (%) [1]: 6% and 0% | Population Hoechst High Intensity Objects (%) [1]: 31% and 81% | Population Membrane Permeable-Phenotype (%) [1]: 46% and 20% | Population Mitochondria Different-Phenotype (%) [1]: 40% and 20% | Population Mitotic Cells (%) [1]: 83% and 53% | Population Tubulin-Different-Phenotype (%) [1]: 40% and 80% | Total Cell Count [1]: 185 and 523 | Population Apoptotic (%) [2]: 10% | Population Fragmented Nuclei (%) [2]: 41% and 95% | Population Healthy Nuclei (%) [2]: 10% and 1% | Population Hoechst High Intensity Objects (%) [2]: 52% and 83% | Population Membrane Permeable-Phenotype (%) [2]: 42% and 55% | Population Mitotic Cells (%) [2]: 89% | Population Normal (%) [2]: 47% and 16% | Population Pyknosed Nuclei (%) [2]: 48% | Population Apoptotic (%) [3]: 17% and 38% | Population Healthy Nuclei (%) [3]: 4% and 0% | Population Hoechst High Intensity Objects (%) [3]: 49% and 82% | Population Membrane Permeable-Phenotype (%) [3]: 58% and 75% | Population Mitochondria Different-Phenotype (%) [3]: 25% and 0% | Population Mitotic Cells (%) [3]: 82% and 61% | Population Normal (%) [3]: 50% and 17% | Population Tubulin-Different-Phenotype (%) [3]: 41% and 50% | Population Apoptotic (%) [4]: 11% | Population Fragmented Nuclei (%) [4]: 39% and 97% | Population Healthy Nuclei (%) [4]: 9% and 1% | Population Hoechst High Intensity Objects (%) [4]: 45% | Population Membrane Permeable-Phenotype (%) [4]: 31% and 62% | Population Mitochondria Different-Phenotype (%) [4]: 5% and 12% | Population Mitotic Cells (%) [4]: 88% | Population Normal (%) [4]: 54% | Population Apoptotic (%) [5]: 50% | Population Healthy Nuclei (%) [5]: 0% and 11% | Population Hoechst High Intensity Objects (%) [5]: 81% and 50% | Population Membrane Permeable-Phenotype (%) [5]: 50% and 61% | Population Mitotic Cells (%) [5]: 50% | Population Normal (%) [5]: 18% and 49% | Population Tubulin-Different-Phenotype (%) [5]: 50% and 61% | Total Cell Count [5]: 432 and 192 | Population Apoptotic (%) [6]: 28% | Population Fragmented Nuclei (%) [6]: 37% and 97% | Population Hoechst High Intensity Objects (%) [6]: 56% and 82% | Population Membrane Permeable-Phenotype (%) [6]: 38% and 44% | Population Mitochondria Different-Phenotype (%) [6]: 33% and 11% | Population Mitotic Cells (%) [6]: 71% | Population Normal (%) [6]: 43% and 17% | Population Pyknosed Nuclei (%) [6]: 41% | Population Tubulin-Different-Phenotype (%) [6]: 47% and 55% | Total Cell Count [6]: 92 and 244 | Population Apoptotic (%) [7]: 33% and 22% | Population Fragmented Nuclei (%) [7]: 19% | Population Healthy Nuclei (%) [7]: 10% | Population Hoechst High Intensity Objects (%) [7]: 59% | Population Membrane Permeable-Phenotype (%) [7]: 61% | Population Mitotic Cells (%) [7]: 66% and 77% | Population Normal (%) [7]: 40% | Population Pyknosed Nuclei (%) [7]: 70% | Population Tubulin-Different-Phenotype (%) [7]: 75% | Population Apoptotic (%) [8]: 14% and 40% | Population Fragmented Nuclei (%) [8]: 38% and 98% | Population Healthy Nuclei (%) [8]: 15% and 0% | Population Hoechst High Intensity Objects (%) [8]: 51% and 82% | Population Mitochondria Different-Phenotype (%) [8]: 21% and 16% | Population Mitotic Cells (%) [8]: 85% and 60% | Population Normal (%) [8]: 48% and 17% | Population Tubulin-Different-Phenotype (%) [8]: 36% and 66%
